The record followed here is ChEMBL document CHEMBL1671641, “1,5-benzodiazepines, a novel class of hepatitis C virus polymerase nonnucleoside inhibitors” (Antimicrob Agents Chemother, 2008).

As usually defined, the CC50 is the concentration that lowers cell viability or growth by half. A high value points to better tolerance by the cells. The term EC50 denotes the concentration needed to bring the measured effect to its halfway point. In general, IC50 refers to the concentration that inhibits the measured activity by half.

A short description of series [1]: (§1) Cytotoxicity against LTR-Luc transfected human MT4 cells […] after 3 days by ATPLite assay. The format is cell-based.
Series [2] is described as follows: Cytotoxicity against CMV-Luc transfected human HuH7 cells after 5 days. The format is cell-based, Huh-7. The conditions noted are these: for CC50 at 120 h: CMV-Luc transfected HuH7 cells; for CC50: huh-7, 120 h, 120 h.
Series [3] deals with Hepatitis C virus. Nature of the series: Antiviral activity against Hepatitis C virus 1b infected in human HuH7 cells assessed as inhibition of viral replication after 3 days by luciferase reporter assay. It is filed as functional, organism-based, Hepacivirus hominis, genotype 1b, Huh-7. In a few lines: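 HCV 1b subgenomic luciferase reporter replicon (clone ET) cells, 2,500 per well, were exposed to a nine-point 1/4 dilution series for 3 days. Replication was read as luciferase activity. Values are means ± SD from 2 to 23 independent experiments run in quadruplicate.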
On the technique in general: In a reporter assay the amount or activity of a reporter protein is the signal.

The subject of series [4] is MT4. The series is described as §1. It is filed as cell-based. The note with it: mt4, 72 h, 72 h.
The test system of series [5] is Hepatitis C virus. Nature of the series: Inhibition of Hepatitis C virus 1b J4 recombinant NS5B Cdelta 21 RNA dependent RNA polymerase overexpressed in Escherichia coli BL21 (DE3) by RdRp primer-dependent transcription assay. The arrangement: species or system Hepatitis C virus subtype 1b.
The subject of series [6] is Hepatitis C virus. In words: Inhibition of Hepatitis C virus 1b J4 recombinant NS5B Cdelta 21 RNA dependent RNA polymerase overexpressed in Escherichia coli BL21 (DE3) assessed as [alpha-33P]UTP incorporation by RdRp primer-independent transcription assay. The arrangement: species or system Hepatitis C virus subtype 1b. In a few lines: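 De novo (primer-independent) RdRp assay: 190 nM NS5BΔ21 (1b J4) with 86 nM HCV 3′ UTR template RNA, 0.5 mM each ATP/GTP/CTP, 10 μM UTP plus [α-³³P]UTP, in 20 mM Tris-HCl pH 7.5, 1 mM DTT, 5 mM MgCl₂, 20 mM NaCl. Incubated 2 h at room temperature, stopped with EDTA/tRNA, TCA-precipitated on filters, and scintillation-counted. Quadruplicate.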

Series [7] deals with Hepatitis C virus. In words: Ratio of EC50 for Hepatitis C virus 796 infected in HuH7 cells to EC50 for Hepatitis C virus 796 harboring NNI P495L mutant site in NS5B infected in HuH7 cells. The format is functional, Hepacivirus hominis, Huh-7. The method, boiled down: (§2)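 NS5B NNI-site mutations were introduced into the genotype 1b ET subgenomic luciferase replicon by site-directed mutagenesis. RNA was made by in vitro transcription and tested in a transient-replication assay.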

The subject of series [8] is Hepatitis C virus. Nature of the series: Ratio of EC50 for Hepatitis C virus 796 infected in HuH7 cells to EC50 for Hepatitis C virus 796 harboring NNI M423T mutant site in NS5B infected in HuH7 cells. The format is functional, Hepacivirus hominis, Huh-7. In a few lines: as §2
The subject of series [9] is Hepatitis C virus. In words: Ratio of EC50 for Hepatitis C virus 796 infected in HuH7 cells to EC50 for Hepatitis C virus 796 harboring NNI M414Q mutant site in NS5B infected in HuH7 cells. It is filed as functional, Hepacivirus hominis, Huh-7. The method, boiled down: as §2
Series [10] relates to Hepatitis C virus. In words: Ratio of EC50 for Hepatitis C virus 796 infected in HuH7 cells to EC50 for Hepatitis C virus 796 harboring NNI Y448A mutant site in NS5B infected in HuH7 cells. The format is functional, Hepacivirus hominis, Huh-7. The method, boiled down:
as §2

Series [11] concerns Hepatitis C virus. Nature of the series: Ratio of EC50 for Hepatitis C virus 796 infected in HuH7 cells to EC50 for Hepatitis C virus 796 harboring NNI H95R mutant site in NS5B infected in HuH7 cells. The format is functional, Hepacivirus hominis, Huh-7. In a few lines: as §2
Series [12] deals with Hepatitis C virus. Nature of the series: Ratio of EC50 for Hepatitis C virus 796 infected in HuH7 cells to EC50 for Hepatitis C virus 796 harboring NNI C316Y mutant site in NS5B infected in HuH7 cells. It is filed as functional, Hepacivirus hominis, Huh-7. The method, boiled down: as §2
Series [13] has as its system Hepatitis C virus. In words: Inhibition of Hepatitis C virus 1b J4 recombinant NS5B Cdelta 21 RNA dependent RNA polymerase overexpressed in Escherichia coli BL21 (DE3). Also noted: species or system Hepatitis C virus subtype 1b.

As for `CC(=O)N1c2ccccc2NC2=C(C(=O)CC(C)(C)C2)C1c1ccc(OCc2ccccc2)cc1Cl` (stereo in doubt; 5), it took 16.7 µM to reach half-maximal cytotoxicity in [1] (CC50 at 72 h). The compound also displayed a CC50 at 120 h in series [2] of 35.5 µM.
As to `CC(=O)N1c2ccccc2NC2=C(C(=O)CC(C)(C)C2)C1c1ccc(OCc2ccccc2)cc1` (single isomer, unassigned; 3b), the EC50 in series [3] (huh-7) was found to be 2 µM. Also, the results for the CC50 in [4] and in series [2] were 18.3 µM and 19.7 µM, respectively. For the same compound, the IC50 in series [5] was 86.7 µM; in [6], 79.1 µM.
With `CC(=O)N1c2ccccc2NC2=C(C(=O)CC(C)(C)C2)C1c1ccc(OCc2ccccc2)cc1Cl` (single isomer, unassigned; 5b), the concentration giving a half-maximal response (EC50) in series [3] (huh-7) turned out to be 3.9 µM. The CC50 in series [4] came out at 17.3 µM; in [2], 53.7 µM. Further, the IC50 in series [5] stood at 83.1 µM.
Consider `c1ccc2[nH]ccc2c1` [INDOLE], for which the “fold change (FC)” value in series [7], in series [8], in series [9], in [10], in series [11] and in series [12] was 10 each time.
As to `CC(=O)N1c2ccccc2NC2=C(C(=O)CC(C)(C)C2)C1c1ccc(OCc2ccccc2)cc1Cl` (single isomer, unassigned; 5a), the EC50 in [3] (huh-7) was 9.3 µM. Further, the CC50 in series [4] worked out at 19.5 µM; in series [2] it was 49 µM. Moreover, in series [5], the IC50 came to 0.33 µM.
As to `CC(C)C[C@@]1(C(=O)O)C[C@H](C#N)[C@H](c2nccs2)N1C(=O)c1ccc(C(C)(C)C)cc1` [ACYL PYRROLIDINE], the “fold change (FC)” value in series [7], in series [8], in series [9], in [10], in [11] and in series [12] was 10 each time.
As to `CC(=O)N1c2cccc(O)c2NC2=C(C(=O)CC(C)(C)C2)C1c1ccc(OCc2ccccc2)cc1Cl` (stereo in doubt; 7), the EC50 in series [3] (Hepatitis C virus, genotype 1b, Huh-7, 72 h) turned out to be 1.43 µM. Moreover, the CC50 at 72 h in series [1] was 17.8 µM. In addition, it took 13.4 µM to reach half-maximal cytotoxicity in series [2] (CC50 at 120 h).
On to `CC(=O)N1c2ccccc2NC2=C(C(=O)CC(C)(C)C2)C1c1ccc(OCc2ccccc2)cc1` (single isomer, unassigned; 3a), for which the concentration giving a half-maximal response (EC50) in series [3] (huh-7) worked out at 15.3 µM. Moreover, the CC50 in series [4] was 22.2 µM; in series [2], 19.2 µM. Besides, the IC50 in series [5] was determined as 1 µM; in [6], 0.54 µM.
On the same counts, the results for `CC(=O)N1c2ccccc2NC2=C(C(=O)CC(C)(C)C2)C1c1ccc(OCc2ccccc2)c(Cl)c1` (single isomer, unassigned; 4b) are 0.6 µM, 12.9 µM, 21.2 µM, 35.9 µM and more than 32 µM.
`CC(=O)N1c2ccccc2NC2=C(C(=O)CC(C)(C)C2)C1c1ccc(OCc2ccccc2)cc1` (stereo in doubt; 3): the IC50 in series [13] came out at 3 µM. Further, the EC50 in series [3] (huh-7) came to 5.8 µM. In series [1], this compound yielded a CC50 at 72 h of 32 µM. For the same compound, in series [2], the midpoint of cytotoxicity, the CC50 at 120 h, lay at 32 µM.
`CC(=O)N1c2ccccc2NC2=C(C(=O)CC(C)(C)C2)C1c1ccc(OCc2ccccc2)c(Cl)c1` (stereo in doubt; 4): in series [3] (huh-7), the 50% effective concentration (EC50) amounted to 2.2 µM. For the same compound, in series [1], half-maximal cytotoxicity (CC50 at 72 h) was put at 22.1 µM. This compound gave a CC50 at 120 h in [2] of 40.2 µM.
`CC(C)N(c1cc(-c2ccccc2)sc1C(=O)O)C(=O)[C@H]1CC[C@H](C)CC1`: the “fold change (FC)” value in series [7], in [8], in [9], in [10], in series [11] and in series [12] was 10 in each case.
Take `c1ccc2occc2c1` [BENZOFURAN]: the “fold change (FC)” value in series [7], in series [8], in [9], in series [10], in series [11] and in series [12] was 10 throughout.
